In the RNAGym collection of RNA variant scans (doi:10.1126/science.aae0568) one finds yeast fitness data, which are given here for 37 variants.

Fewer inactive variants are shown than the library holds.

The chains are these.
B1: tRNA (parent)
chain: GUUCCGUUGGCGUAAUGGUAACGCGUCUCCCUCCUAAGGAGAAGACUGCGGGUUCGAGUCCCGUACGGAACG

In the series the parent is B1. Briefly: yeast fitness relative to wild type (ratio to wild type); higher = fitter; tRNA-Arg(CCU), competitive growth, 37 C, YPD. The method, boiled down: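 Variants of the tRNA-Arg(CCU) gene, chemically synthesised with a 3% per-site mutation rate at 69 sites, were placed at the native genomic locus in Saccharomyces cerevisiae. The pooled strains were competed in YPD at 37°C for 24 hours in six parallel replicates. Gene amplicons from the start population and from each end population were read by 100-nucleotide paired-end sequencing. Darwinian fitness relative to wild type came from changes in genotype frequencies; genotypes needed ≥ 100 starting reads, and estimates < 0.5 were set to 0.5.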
With GUUCCGUUGGCGUCAUGAUAACGCGUCUCCCUCCUAAGGAGAAGACUGCAGGUUCGAGUCCCCUACGGAACG [A14C G18A G50A G63C], the yeast fitness is not above 0.5.

With GUUCCGUUGGCGAAGUGGUAACGCGUCUCCCUCCUAAGGAGAAGACUGCGGGUUCGAGUCUCGUACGGAACG [U13A A15G C61U], the yeast fitness amounted to 0.564.

Consider GUUCCGUUGGCGUCAUGGUAACGCGUCUCCCUCCUAAGGAGAAGACAGCGGAUUCGAGUCCCGUACGGAACG [A14C U47A G52A], for which the yeast fitness was not above 0.5.

As to GUUCCGUUGGCGUAAUGGUAACGCGUCUCCCUCCUAAGGCGAAGACUGCGGGUUCGAGUUUCGUACGGAACG [A40C C60U C61U], the yeast fitness was not above 0.5.

On to GUUCCGUUGGCGUAAUGGUAACGCGUCUCCCUCCUAAGAAGAAGACUGCGGGUUCGAGUCCCGUAGGGAACG [G39A C66G], for which the yeast fitness is 0.711.

Take GUUUCGUUGGCGUAAUGGUAACGCGUCUCCCUCCUUAGGAGAAGACUGCGGAUUCGAGUCCCGUACGGAACG [C4U A36U G52A]: the yeast fitness is not above 0.5.

Regarding GUUCCGUUGGCGUAAUGGCAACGCAUCUCCCUCCUAAGGAGAAGACUCCGGGUUCGAGUCCAGUACGGAACG [U19C G25A G48C C62A], the yeast fitness is not above 0.5.

With GUGCCGUUGGCGUAAUGGUAACGCGUCUCCUUCUUAAGGAGAAGAGUGCGGGUUCGAGUCCCGUACGGAACG [U3G C31U C34U C46G], the yeast fitness is not above 0.5.

GUUCCGUUGCCGUAAUGGUAACGCGUCUCCCUCCUAAGGAGAAGACUGCGGGUUCAAGUCCCGUACGGACCG [G10C G56A A70C]: the yeast fitness amounted to 0.554.

GUUCCGUUGGCGUUAUGGUAACGCGUUUCCCUCCUAAGGAGAAGACUGCGGGUUCGAGUCCCGUACGGAACG [A14U C27U]: the yeast fitness came to 0.594.

On to GUUCAGUUGGUGUAAUGGUAACGCGUCUCCGUCCUAAGGAGAAGACUGCGGGUUCGAGUCCCGUACGGAACG [C5A C11U C31G], for which the yeast fitness is 0.558.

With GUUCCGUUGGCGUAAUGCUACCGCGUCUCGCUCCUAAGGAGAAGAGUGCGGGUUCGAGUCCCGUACGGAACG [G18C A21C C30G C46G], the yeast fitness was not above 0.5.

For the variant GUUCCGUUGGCGUAAUGGAAACGCGUCUCCCUCCUAAGGAGAAGACUGCGGGUUCGAGUCCCGUACGUAACG [U19A G68U], the yeast fitness amounted to 0.857.

GUUCCGUUGGCGUAAUGGUUACGCGUCUCCCUCCUAAGGAGAAGACUGUGGGUUCGAGUCCCGUACGGAACG [A20U C49U]: the yeast fitness is 0.899.

In the case of GUUCCGUUGGAGUAAUGGUAACGCGUCUCCCUCCUAAGGAGAAGACUGCGGGUUCGAGUCCCGUACGGCACG [C11A A69C], the yeast fitness is 0.671.

On to GUUCCGUUGGCGUAAUGGUAAGGCGUCUCCCUCCUAAGGAAAAGACUGCGGGUUCGAGUCCACUACGGAACG [C22G G41A C62A G63C], for which the yeast fitness was determined as 0.615.

GUUCCGUUGGCGUAAUGGUGACGCGUCUCCCUCCUAAGGAGAAGACUGUGGGUUCGAGUCCCGUACGGUACG [A20G C49U A69U]: the yeast fitness came to 0.779.

As for GUUCCGUUGGCGUAAUGGUAACGCGUCUCCCUGCUAAGGAGAAGACUGCGGGUGCGAGUCCCGUACGGAACG [C33G U54G], the yeast fitness is not above 0.5.

On to GUUCCGUUGGCGUAAUGGUAACGCGUCUCCCUCGUAAGGAGAAGACUGCGGGUUCGAGUCCCGUAUGGAACG [C34G C66U], for which the yeast fitness worked out at 0.634.

As for GUUCCGUUGGCGUAACGGUAACGCGUCUCCCUCCUAAGGAGUAGACUGCGGGUUCGAGUCCCCUACGGAACG [U16C A42U G63C], the yeast fitness is not above 0.5.

On to GUUCCGUUGGCGUAAUGGUAACGCGUCUCUCGCCUAAGGAGAAGACUGCGGGUUCGAGUCCCGAACGCAACG [C30U U32G U64A G68C], for which the yeast fitness was not above 0.5.

On to GGUCCGUUGGCGUAAUGGUACUGCGUCUCCCUCCUAAGGAGAAGACUGCGGGUUCGAGUCCCGUACGGAACG [U2G A21C C22U], for which the yeast fitness stood at 0.575.

In the case of GUUCCGUUGGCGUAAUGGUAACGCGUCUCACUCCUAAGGAGAAGACUGCGGGUUCGAGUCCAGUACGGAACG [C30A C62A], the yeast fitness was 0.589.

Consider GUUACGUUGGCGUAAUCGUAACGCGUCUCCCUCCUAAGGAGAAGACUGCGGGUUCAAGUCCCGUACGGAACG [C4A G17C G56A], for which the yeast fitness is not above 0.5.

As for GUUCCGUUGGCGUAAUGGUAACGUGUCUCGCUCCUAAGGAGAAGACUGCGGGUUCGAGUCCCGUACGGAACG [C24U C30G], the yeast fitness worked out at 0.836.

Consider GUUCGGUUGGCGUAAUGGUAACGCGUCUCCCUCCUAAGGAGUAGACUGCGGGUUCGAGUCCCGUACAGAACG [C5G A42U G67A], for which the yeast fitness came out at 0.532.

For the variant GUUCCGUUGGCGUAUUGGUAACGCGUCUCCCUCCUAACGAGACGACUGCGGGUUCGAGUCCCGUACGGAACG [A15U G38C A43C], the yeast fitness is not above 0.5.

In the case of GUUCCGUUAGCGUAAUGGUAACGCGUCUCCCUCCUAAGGAGAAGACUGCGGGUUCGAGUCCCGUGCGGAACG [G9A A65G], the yeast fitness was 0.881.

Consider GUUCAGUUGGCGUAAUCGUAACGCGUCUCCCUCCUAAGGAGAAAACUGCGGGUUCGAGUCUCGUACGGAACG [C5A G17C G44A C61U], for which the yeast fitness is not above 0.5.

On to GUACCGUUGGCGUAAUGGUAACGCGCCUCCUUCCUAAGGAGAAGACUGCGGAUUCGAGUCCCGUACGGAACG [U3A U26C C31U G52A], for which the yeast fitness was not above 0.5.

Turning to GUGCCGUUCGCGUAAUGGUAACGCGUCUCCCUGCUAAGGAGAAGACUGCGGGUUCGAGUCCCAUACGGAACG [U3G G9C C33G G63A], the yeast fitness was 0.606.

On to GGUCCGUUGGCGUAAUGGUAACGCGUCUCCUUCCUAAGGAGAAGACUGCGGGUUCGAGUCCCGUACGGAACG [U2G C31U], for which the yeast fitness was found to be 1.03.

Regarding GUUCGGUUGGCGUAAUGGUAACGCGUCUCCCUCCUAAGGAGAAGACUGCGGGUUCGAGUCCCGUACGGCACG [C5G A69C], the yeast fitness is 0.932.

In the case of GUUCCGUUGGCGUAAUGGUCACGCGUCUCCCUCCUAAGGAGAAGACUCCGGGUUCGAGUCCCGUACGGAACG [A20C G48C], the yeast fitness was determined as 0.889.

For GUUCCGUUCGCGUAAUGGUAACGUGUCUCGCUCCUAAGGAGAAGACUGCGAGUUCGAGUUCCGUACGGCACG [G9C C24U C30G G51A C60U A69C], the yeast fitness is not above 0.5.

Consider GUUCCGUUGGGGUAAUGGUAACGCGUCUCCCUCCUACGGAGAAGACUGCGGGUUCGAGUCCGGUAUGGAACG [C11G A37C C62G C66U], for which the yeast fitness is not above 0.5.

Turning to GAUCCGUUGGCGUAAUGGUAACGCGUCUCCCUCCUAAGGAGAAGACUGCGGGUUCGACUCCCGUAUGGAACG [U2A G58C C66U], the yeast fitness stood at 0.702.
